Laboratory results as given in the RNAGym collection of RNA variant scans (doi:10.1126/science.aae0568).
This sample holds only a part of the variants without activity.

B1: tRNA (parent)
chain: GUUCCGUUGGCGUAAUGGUAACGCGUCUCCCUCCUAAGGAGAAGACUGCGGGUUCGAGUCCCGUACGGAACG

Variants of: B1
Assay: yeast fitness relative to wild type (ratio to wild type); higher = fitter; tRNA-Arg(CCU), competitive growth, 37 C, YPD
In short: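 Genotype frequency changes were the basis for Darwinian fitness relative to wild type. The frequencies came from 100-nucleotide paired-end sequencing of gene amplicons from the start population and each end population of pooled yeast strains with tRNA-Arg(CCU) gene variants at the native locus. Competition ran in YPD at 37°C for 24 hours in six replicates, genotypes needed ≥ 100 starting reads, and estimates < 0.5 were set to 0.5.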

| Variant | yeast fitness |
| --- | --- |
| A15U C22U C33G G50A | ≤ 0.5 |
| A15G U28C U35A G38A C46G C62U | 0.718 |
| A15U C22A G23A C24A C46A A70G | ≤ 0.5 |
| A15G U16C C34U G44C | ≤ 0.5 |
| A15G U53G | 0.61 |
| A15G U53A | 0.667 |
| A15U C22U | 0.743 |
| A15U C22G | 0.67 |
| A15U C22A | 0.738 |
| A15U C31G U53A C55U A57C C60G G67C | 0.546 |
| A15G U26G G41C A43C C66A | ≤ 0.5 |
| A15U A40U | 0.637 |
| A15G U54A C61U | 0.57 |
| A15U C66U A70U | 0.604 |
| A15U C29A C49G A69U | ≤ 0.5 |
| A15U C29U C46U | 0.667 |
| A15U C24G C30U A57U A69C | ≤ 0.5 |
| A15U C22G C31U A57C | ≤ 0.5 |
| A15U C46A U53A A69G | ≤ 0.5 |
| A15G G25A G38A | ≤ 0.5 |
| A15U C24G U32A G41A | ≤ 0.5 |
| A15U A21C C29A U32A | 0.728 |
| A15G U16C A20C A21U U26C | ≤ 0.5 |
| A15U A20G C27U C66A | ≤ 0.5 |

| Variant | yeast fitness |
| --- | --- |
| A15U C33A A37G U53C | 0.668 |
| A15G U35A G52A U59C C66A G67A | ≤ 0.5 |
| A15U A43U G48A G68C | ≤ 0.5 |
| A15G G68U | 0.782 |
| A15G G68C | 0.648 |
| A15U A37G A65C | ≤ 0.5 |
| A15U C30U A40G C55U | 0.653 |
| A15U C24G | 0.647 |
| A15U C24U | 0.627 |
| A15U C24A | 0.53 |
| A15U C60A | 0.512 |
| A15U A40U C61U A70G | 0.718 |
| A15U C30G C34U | 0.71 |
| A15U C31A C49G A65C | ≤ 0.5 |
| A15U C31A C49G | 0.576 |
| A15G G23A G50A A57C A65U | 0.6 |
| A15U C55U | 0.672 |
| A15U C55G | 0.604 |
| A15U C55A | 0.503 |
| A15U A36C A40U A65U | ≤ 0.5 |
| A15U C31G C33G A42U | ≤ 0.5 |
| A15U A20G A45U | ≤ 0.5 |
| A15U A45U G68C A70U | ≤ 0.5 |
| A15U C31A U54C | ≤ 0.5 |

| Variant | yeast fitness |
| --- | --- |
| A15G U35A C62A G63C | ≤ 0.5 |
| A15U C27U U47C G68C | ≤ 0.5 |
| A15U A20G G52C A65U G67C | ≤ 0.5 |
| A15U C27G U59C | ≤ 0.5 |
| A15G U32A G38A A69U | ≤ 0.5 |
| A15G U54G | 0.612 |
| A15G U54C | 0.905 |
| A15G U54A | 0.648 |
| A15G G41C | 0.827 |
| A15U A43G U47A | 0.547 |
| A15U C46U A65U G68C | ≤ 0.5 |
| A15G G39C A42C | 0.553 |
| A15U A20C G23A G50C G63A | ≤ 0.5 |
| A15G U28G A42U G48A C61U | ≤ 0.5 |
| A15G U54C C55G C61G A65U | ≤ 0.5 |
| A15G G25A C60U G68C | 0.561 |
| A15G U16C C29G G41A | 0.599 |
| A15G G48C G51A | ≤ 0.5 |
| A15U C33G C34G A45U G51A | ≤ 0.5 |
| A15U C27A C61G | ≤ 0.5 |
| A15U C27A C61U | ≤ 0.5 |
| A15U A21C G52A | ≤ 0.5 |
| A15G G39A A70C | 0.742 |
| A15G U26C G44A G50C A70G | ≤ 0.5 |

| Variant | yeast fitness |
| --- | --- |
| A15U A43U C46G C61A | ≤ 0.5 |
| A15U C34G A37G A40C U64C | ≤ 0.5 |
| A15U A45C C49U | 0.618 |
| A15G G56C C61U | ≤ 0.5 |
| A15U C24A G25A U47C G52C | ≤ 0.5 |
| A15G U47G G56A | ≤ 0.5 |
| A15U A43U | 0.826 |
| A15U A43G | 0.726 |
| A15U C31G U53A C55U G68U | ≤ 0.5 |
| A15U C29A G50C | ≤ 0.5 |
| A15U A45C C49G G58C | ≤ 0.5 |
| A15U C27A | 0.593 |
| A15U C27U | 0.699 |
| A15G U54A C62U | ≤ 0.5 |
| A15G G25A C61U A70U | ≤ 0.5 |
| A15G U35G A45U | ≤ 0.5 |
| A15G U26C G63A | ≤ 0.5 |
| A15U C62G | 0.646 |
| A15U C22A A43G G51C | ≤ 0.5 |
| A15G U28A C34G C46A A69G | ≤ 0.5 |
| A15U C24G A42C C66A | 0.59 |
| A15G U16A U19C C30U G52C | ≤ 0.5 |
| A15G U47C A69C | 0.754 |
| A15G G44A C49U G50C A70G | ≤ 0.5 |

| Variant | yeast fitness |
| --- | --- |
| A15U C24G G68A | ≤ 0.5 |
| A15G G58C G68A | 0.593 |
| A15U A45C C55U | ≤ 0.5 |
| A15U A37C A43U | 0.514 |
| A15G G48C A57U | 0.511 |
| A15U C24G C30U | 0.608 |
| A15U C22U G52A | 0.596 |
| A15U A65C | 0.698 |
| A15U A57U | 0.666 |
| A15U C30U G52A A65U | ≤ 0.5 |
| A15U C29G C31G C60U | 0.675 |
| A15U C33U A36G C62G A69C | ≤ 0.5 |
| A15U C22A G23A C24A C46A | ≤ 0.5 |
| A15U C24G G56A | ≤ 0.5 |
| A15U C22G C31U C60A | ≤ 0.5 |
| A15G G39C C62U G63C | ≤ 0.5 |
| A15U A21G C49U | 0.556 |
| A15G G25A C27U C49U | 0.714 |
| A15U C27A C62A A69U | ≤ 0.5 |
| A15U C46U U54C | 0.684 |
| A15G U16A A20G U28A C30A C33A A36U A69C | ≤ 0.5 |
| A15U C30G G50A | ≤ 0.5 |
| A15U A45U | 0.593 |
| A15U A45G | 0.732 |

| Variant | yeast fitness |
| --- | --- |
| A15U C31U U35A A36C U53A G68C | ≤ 0.5 |
| A15G G39C U54C C55U | ≤ 0.5 |
| A15U C61A | 0.571 |
| A15U C61U | 0.673 |
| A15U C61G | 0.582 |
| A15U A45U G68C | ≤ 0.5 |
| A15U A20U G56C | ≤ 0.5 |
| A15G U16C | 0.927 |
| A15G U16A | 0.919 |
| A15G G48A G58C | 0.759 |
| A15G G25A C49U A65U | 0.58 |
| A15G G23C A45G G52A | 0.65 |
| A15U C34G A37G A40C | 0.59 |
| A15G G25A C61U | 0.558 |
| A15U C22A G23A C24A G56C | ≤ 0.5 |
| A15U A57C A65G | ≤ 0.5 |
| A15G G56C C66G | ≤ 0.5 |
| A15U C24U A37U | ≤ 0.5 |
| A15U C46G A70U | 0.56 |
| A15U A20C G23A G50C | 0.577 |
| A15G G48A A70C | 0.748 |
| A15G U16C C34U G44C C61U | ≤ 0.5 |
| A15U G18A U35C G58A | ≤ 0.5 |
| A15U C31A | 0.588 |

| Variant | yeast fitness |
| --- | --- |
| A15U C31U | 0.707 |
| A15U C31G | 0.676 |
| A15G G39A A69U | 0.774 |
| A15U C46G | 0.825 |
| A15U C46A | 0.719 |
| A15U C46U | 0.978 |
| A15G G23A G25A G38A | 0.746 |
| A15U A21G C31G C49A | ≤ 0.5 |
| A15G G44C C61U | 0.607 |
| A15G G56C | 0.651 |
| A15U C22G G52C A65C | ≤ 0.5 |
| A15G G44A G50C A70G | ≤ 0.5 |
| A15U A20C C34A G68C | ≤ 0.5 |
| A15G G63C A65G | 0.543 |
| A15U A36U G48C C66U | ≤ 0.5 |
| A15G U19C A21G | 0.656 |
| A15U A42U C49G C60A | ≤ 0.5 |
| A15U C22A A43G G51C U59C C62U G68U | ≤ 0.5 |
| A15U C27U G39A G48A | ≤ 0.5 |
| A15U C33G G50A | 0.625 |
| A15U C34U G41C A69G | ≤ 0.5 |
| A15U C30U C62U | 0.572 |
| A15G G63C A69U | 0.651 |
